DENV2 CPE: DENV2-induced cell death inhibition. DENV2-infected cells, cytopathic effect rescue, plate reader. CPE inhibition, % at 9.99 µM. 350,000 compounds, 1.7% hits. AID 651640; in the data active means CPE inhibition above about 20%, passing the limit was not always enough; inconclusive means no clear call, values can overlap the other calls; tested in BHK-21 cells;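 further: 0% = median of neutral control wells and 100% = median of positive control wells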
ERAP1 inh: ERAP1 (human) enzyme inhibition | 340,000 compounds, 0.15% hits | recombinant ERAP1, Leu-AMC fluorescence, 60 min | Q9NZ08 | AID 652197 | inhibition, % at 10.7 µM;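 active means mean replicate inhibition of at least 30%, or all replicates individually reaching that 30% level; inactive means mean below 30% and not every replicate reaching it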;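 further: 0% = neutral control wells and 100% = L-leucinethiol positive control wells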
GSIS activator: primary screen for activators of insulin secretion dependent on glucose, INS-1E cells, GLuc reporter luminescence; INS-1E GLuc reporter insulin secretion, 2-3 h; activation, % at 16.6 µM; 370,000 compounds, 0.61% hits;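 active means lowest replicate activation of at least 40%, so every replicate reaches that level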;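 further: 0% = median of neutral control wells and 100% = median of IBMX positive control wells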
E-selectin induc: E-selectin induction on HUVECs; activation, % at 7.58 µM; HUVEC E-selectin immunofluorescence imaging; normalized: neutral wells 0, TNF-alpha wells 100; 260,000 compounds, 0.37% hits;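 active means mean E-selectin-positive cell signal at least 10% of the positive control, reached in at least 60% of replicates, without over 20% cell loss; inconclusive means no rule given, readout overlaps actives, possibly toxicity-flagged; inactive means the rest, including those meeting only one limit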
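Test system: HUVEC | Signal: Immunofluorescence imaging | Read-out: Percent E-selectin-positive cells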
miR122 inh: miR-122 inhibition in Huh7 cells; Huh7 miR-122 Renilla luciferase sensor, 48 h; neutral wells = 0, positive control = 100; activation (reporter increase), % at 12.5 µM; 340,000 compounds, 0.3% hits;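 active means mean replicate activation score at least 90 and every replicate individually at or above 90; inconclusive means only one of the two criteria met; inactive means neither criterion met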;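 further: higher luciferase means less miR-122 activity so hits act as miR-122 inhibitors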
CFTR F508del cor: CFTR F508del correction in bronchial cells | CFBE cells, YFP halide quenching; stimulated with forskolin plus potentiator P3; % fluorescence drop versus neutral controls | activity (quench increase), % at 7.58 µM | 350,000 compounds, 0.36% hits | AID 720511;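 active means mean added fluorescence quench of at least 8% versus neutral control, with both replicates also reaching 8%; inconclusive means only one of the mean or replicate conditions met; inactive means mean below 8% and not both replicates reaching 8%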;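 further: cells transiently co-express mutant CFTR-F508del with the halide-sensitive YFP; corrector assay measuring rescue of mutant channel to the surface after 24 h compound exposure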
* = called active by the depositor; u = inconclusive; x = not tested or not shown; ! = repeats disagree; [ ] = another dose, or the depositor's remark. Sampled rows, rich in hits. Any-hit rate of the full collection: about 2.6%.

SMILES | DENV2 CPE | ERAP1 inh | GSIS activator | E-selectin induc | miR122 inh | CFTR F508del cor
O=C(C1CCCC1)N1C[C@H]2[C@@H](c3ccccc31)[C@H](CO)N2C(=O)c1cccnc1 | u | 0.1 | -0.2 | 0.3 | -12.2[16.7 µM] | 5.5
CO[C@H]1CN(C)C(=O)c2cc(NC(=O)c3cc(C)on3)ccc2OC[C@@H](C)N(C(=O)C2CC2)C[C@@H]1C | 1.6 | -0.2 | 0.2 | 0.1 | -0.9[16.7 µM] | 2.4
N#Cc1cnn2c1nc(N1CCCCC1)c1ccccc12 | x | x | x | x | 133.8* | x
Cc1ccccc1-n1c(=O)n(Cc2ccc(C(=O)O)cc2)c(=O)c2[nH]cnc21 | -3.9 | 2.6 | 6.2 | -0.1 | -0.6 | -5.3
COc1ccc2c3c(n(C)c2c1)[C@H](CO)N(C(=O)c1cnccn1)CC31CCN(C(C)=O)CC1 | -5.9 | -0.7 | 6.2 | -0.5 | x | -0.3
Cc1ccc(S(=O)(=O)NC(=O)C2(C)CCN2C(=O)Cc2cccs2)cc1 (stereo unspecified) | 49.5* | -3.2 | 0.1 | 0.0 | -2.8 | 3.8
CCCCOCCCNC(=O)C[C@@H]1C[C@@]2(C(=O)OC)CC(C)(C)CC=C2N(Cc2ccc3c(c2)OCO3)C1=O | 27.6* | 0.2 | -20.1 | -0.1 | x | -0.5
COc1cc(CN2CCc3ccccc3C2)ccc1O | -4.6 | 0.9 | 77.3* | -6.5 | -17.2 | -8.9
CCn1c2c(n(C(C)=O)c1=O)C[C@@H](c1ccccc1)[C@@H](C)[C@@H](C(=O)N1CCCC1)C2 | 49.7* | 0.3 | 13.0 | -0.2 | x | 0.8
COc1ccc(S(=O)(=O)N(C)C[C@H]2Oc3ccc(NC(=O)CCCN(C)C)cc3CC(=O)N([C@H](C)CO)C[C@H]2C)cc1 | 28.8* | -1.6 | 14.5 | -0.1 | x | -0.9
Cc1sc(NC(=O)C2CCCC2)c(C#N)c1C | -10.4 | -0.2 | x | x | 5.0 | 3.0
CCOc1ccc(Cl)cc1S(=O)(=O)NC1CCCC1 | -7.3 | -2.0 | 2.8 | -0.2 | 114.1* | 2.8
C=CCC[C@H](Cc1ccc(F)cc1)C(=O)OC[C@@H](Cc1c[nH]c2ccccc12)NC(=O)[C@@H](CC=C)CC(=O)N(CCO)Cc1ccccc1 | 20.9* | x | -9.6 | -0.1 | -13.6 | -0.7
COc1ccc2c3c([nH]c2c1)[C@@H](CO)N(Cc1nccs1)CC31CN(Cc2ccncc2)C1 | 54.2* | -3.2 | 5.9 | 0.1 | x | 2.9
COCC(=O)Nc1ccc2c(c1)C(=O)N(C)[C@H]1CC[C@H](CC(=O)NCCc3ccncc3)O[C@@H]1CO2 | x | x | -6.8 | x | x | x
CC(C)C(C(=O)NC1CCCC1)N1CCN(c2ncccc2C#N)CC1 (stereo unspecified) | 2.6 | x | -1.6 | 0.2 | x | 2.3
CO[C@H]1CN(C)C(=O)c2ccc(NC(=O)Nc3cccc(F)c3)cc2OC[C@H](C)N(C)C[C@@H]1C | -8.3 | 1.4 | -5.6 | -0.1 | x | 1.1
C[C@H]1CCCCO[C@H](CN(C)Cc2ccccc2)[C@@H](C)CN([C@@H](C)CO)C(=O)c2cc(NC(=O)Nc3ccccc3)ccc2O1 | -6.6 | 2.1 | -9.8 | x | 10.8[16.7 µM] | -3.0
CC(C)C[C@@H]1CN(CCCC[C@H]2CNC(=O)C(=O)N2CCC2CCCCC2)C(=O)C(=O)N1Cc1ccccc1 | 24.1* | -2.3 | -31.2 | x | x | -3.6
CCn1c(SC)nnc1-c1nn(-c2ccccc2)ccc1=O | 8.3 | 103.1* | -6.5 | x | x | -1.0
CCNC(=O)Nc1ccc2c(c1)C(=O)N(C)[C@H]1CC[C@@H](CC(=O)NC3CCCCC3)O[C@H]1CO2 | -5.6 | -1.3 | -0.6 | 0.1 | 5.6[16.7 µM] | 0.2
Cc1noc(C)c1S(=O)(=O)N(C)C[C@H]1Oc2ccc(NC(=O)Cn3cnnn3)cc2CC(=O)N([C@H](C)CO)C[C@H]1C | -7.2 | 0.6 | 4.9 | -7.8 | 2.1[16.7 µM] | -0.3
Cc1ccc(S(=O)(=O)Cc2ccccc2Cl)cc1 | 29.5* | 0.6 | 14.5 | x | x | x
CCCC#Cc1ccc2c(c1)O[C@@H](CN(C)C(=O)c1ccccc1)[C@@H](C)CN([C@H](C)CO)S2(=O)=O | -3.7 | 4.9 | -24.2 | 96.2* | 9.4[16.7 µM] | -2.3
COCC#Cc1ccc2c(c1)O[C@@H](CN(C)Cc1ccncc1)[C@H](C)CN([C@H](C)CO)S2(=O)=O | 20.3* | -0.8 | 8.0 | 0.1 | -1.6[16.7 µM] | -1.3
SMILES | DENV2 CPE | ERAP1 inh | GSIS activator | E-selectin induc | miR122 inh | CFTR F508del cor
COc1ccccc1NC(=O)CSc1n[nH]c(Cc2ccccc2)n1 | 0.2 | -1.9 | 43.4* | 0.0 | 2.2 | 0.3
O=[N+]([O-])c1c(Nc2cccc(O)c2)cc(Cl)c2nonc12 | -16.6 | 16.6 | 97.3* | -0.3 | x | -17.5
CCOc1cc(S(=O)(=O)NC2CCCC2)ccc1Cl | x | x | x | x | 26.4 | x
O=C(c1cnccn1)N1CC(=O)N2[C@@H](CO)[C@H](c3ccc(/C=C/c4ccccc4)cc3)[C@@H]2C1 | 1.4 | -0.7 | -7.2 | 0.2 | x | 2.1
O=C(Cc1ccccn1)NCC[C@H]1CC[C@@H](NC(=O)Nc2ccc(C(F)(F)F)cc2)[C@@H](CO)O1 | -2.2 | -0.3 | 10.0 | 0.0 | x | 31.0*
CCC(=O)N1CC2(C1)[C@H](c1ccccc1)[C@@H](CO)N2C(=O)c1cccnc1 | 0.3 | -1.3 | 2.7 | -0.3 | x | -0.9
COCC(=O)Nc1ccc2c(c1)C(=O)N(C)C[C@@H](OC)[C@H](C)CN(C(=O)c1ccccn1)[C@H](C)CO2 | -5.2 | 3.7 | 11.3 | -0.1 | x | -1.6
CCS(=O)(=O)N1CCCCN2[C@@H](CO)[C@@H](c3ccc(-c4ccc(C#N)cc4)cc3)[C@@H]2C1 | 45.4* | 0.1 | -11.7 | -0.3 | 47.7[16.7 µM] | -0.8
COc1ccc(CCN2C(=O)C(Oc3ccccc3C)C2c2ccc3c(c2)OCO3)cc1 (stereo unspecified) | u | 1.9 | -8.5 | x | 13.9 | 2.9
COc1ccc(C(NC(C)=O)c2ccc3cccnc3c2O)c(OC)c1 (stereo unspecified) | x | x | x | x | -15.7 | x
COc1ccc(C2=Nn3c(nnc3-c3ccccc3F)SC2)cc1OC1CCOC1 (stereo unspecified) | -17.4 | 4.4 | 45.1* | 1.5 | 44.0 | 11.1*
Cc1noc(C)c1NC(=O)N(C)C[C@H]1Oc2c(NC(=O)NC(C)C)cccc2C(=O)N([C@@H](C)CO)C[C@@H]1C | -3.0 | -0.1 | -5.1 | 1.2 | -2.8[16.7 µM] | -2.8
CCCC#Cc1ccc2c(c1)O[C@H](CN(C)C(=O)NC(C)C)[C@@H](C)CN([C@@H](C)CO)S2(=O)=O | -5.8 | -1.3 | -6.5 | 0.2 | -1.7[16.7 µM] | -2.5

Source: PubChem (Broad Institute)
